Data published in ChEMBL document CHEMBL4689842, “EUbOPEN Chemogenomics Library wave 1” (2021).

What was measured:
Fibroblast = experiment: Incucyte cell viability with human fibroblast; assay type: toxicity, cell-based; conditions: 10 µM, compound concentration 10 uM; note: filed as whole numbers so only -1 and 0 and 1 occur
HEK-293T = experiment: Multiplex assay against HEK293T; assay type: toxicity, cell-based; conditions: human;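 for Population Tubulin-Different-Phenotype (%): share of the cells with healthy nuclei that show this phenotype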
Procedure, shortened: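 Per cents of healthy-nucleus cells form the tubulin, mitochondrial-mass and membrane-permeability phenotype values. Live cells were stained at seeding with Hoechst33342, BioTracker Green Microtubule Cytoskeleton Dye, MitoTracker Red and Annexin V Alexa Fluor 680. After compound addition they were imaged on a CQ1 microscope at 37°C and 5% CO2, and CellPathfinder machine-learning gating split them into Hoechst high-intensity objects or normal cells, normal cells into healthy, pyknosed or fragmented nuclei, and pyknosed cells into mitotic or apoptotic.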

[1] = 12 h, 1 µM, compound concentration 1 uM, replicate 1
[2] = 12 h, 1 µM, compound concentration 1 uM, replicate 2
[3] = 12 h, 10 µM, compound concentration 10 uM, replicate 1
[4] = 12 h, 10 µM, compound concentration 10 uM, replicate 2
[5] = 24 h, 1 µM, compound concentration 1 uM, replicate 1
[6] = 24 h, 1 µM, compound concentration 1 uM, replicate 2
[7] = 24 h, 10 µM, compound concentration 10 uM, replicate 1
[8] = 24 h, 10 µM, compound concentration 10 uM, replicate 2
[9] = 48 h, 1 µM, compound concentration 1 uM, replicate 1
[10] = 48 h, 1 µM, compound concentration 1 uM, replicate 2
[11] = 48 h, 10 µM, compound concentration 10 uM, replicate 1
[12] = 48 h, 10 µM, compound concentration 10 uM, replicate 2

With `Cc1cc2c(cc1N1C(=O)c3cccc4c(CCCO)ccc(c34)C1=O)n(C)c(=O)n2C` the “Growth Rate” value (Fibroblast; 0 h, replicate number 2, timepoint 0 hours) was 0, the “Growth Rate” value (Fibroblast; 6 h, replicate number 1, timepoint 6 hours) was 0 and the “Growth Rate” value (Fibroblast; 6 h, replicate number 2, timepoint 6 hours) was 1. The “Growth Rate” value (Fibroblast; 12 h, replicate number 1, timepoint 12 hours) was 0, the “Growth Rate” value (Fibroblast; 12 h, replicate number 2, timepoint 12 hours) was 1 and the “Growth Rate” value (Fibroblast; 18 h, replicate number 1, timepoint 18 hours) was 0. The “Growth Rate” value (Fibroblast; 18 h, replicate number 2, timepoint 18 hours) was 1, the “Growth Rate” value (Fibroblast; 24 h, replicate number 1, timepoint 24 hours) was 0 and the “Growth Rate” value (Fibroblast; 24 h, replicate number 2, timepoint 24 hours) was 1. The “Population Apoptotic (%)” value (HEK-293T; [1]) was 38%, the “Population Fragmented Nuclei (%)” value (HEK-293T; [1]) was 14% and the “Population Healthy Nuclei (%)” value (HEK-293T; [1]) was 44%. For the same molecule, the “Population Hoechst High Intensity Objects (%)” value (HEK-293T; [1]) was 16%, the “Population Membrane Permeable-Phenotype (%)” value (HEK-293T; [1]) was 4% and the “Population Mitochondria Different-Phenotype (%)” value (HEK-293T; [1]) was 77%. The “Population Mitotic Cells (%)” value (HEK-293T; [1]) was 61%, the “Population Normal (%)” value (HEK-293T; [1]) was 83% and the “Population Pyknosed Nuclei (%)” value (HEK-293T; [1]) was 41%. For the same molecule, the “Population Tubulin-Different-Phenotype (%)” value (HEK-293T; [1]) was 47%, the “Total Cell Count” value (HEK-293T; [1]) was 307 and the “Population Apoptotic (%)” value (HEK-293T; [2]) was 12%. The “Population Fragmented Nuclei (%)” value (HEK-293T; [2]) was 5%, the “Population Healthy Nuclei (%)” value (HEK-293T; [2]) was 50% and the “Population Hoechst High Intensity Objects (%)” value (HEK-293T; [2]) was 6%. For the same molecule, the “Population Membrane Permeable-Phenotype (%)” value (HEK-293T; [2]) was 5%, the “Population Mitochondria Different-Phenotype (%)” value (HEK-293T; [2]) was 15% and the “Population Mitotic Cells (%)” value (HEK-293T; [2]) was 87%. The “Population Normal (%)” value (HEK-293T; [2]) was 93%, the “Population Pyknosed Nuclei (%)” value (HEK-293T; [2]) was 44% and the “Population Tubulin-Different-Phenotype (%)” value (HEK-293T; [2]) was 22%. For the same molecule, the “Total Cell Count” value (HEK-293T; [2]) was 170, the “Population Apoptotic (%)” value (HEK-293T; [3]) was 53% and the “Population Fragmented Nuclei (%)” value (HEK-293T; [3]) was 7%. For the same molecule, the “Population Healthy Nuclei (%)” value (HEK-293T; [3]) was 43%, the “Population Hoechst High Intensity Objects (%)” value (HEK-293T; [3]) was 9% and the “Population Membrane Permeable-Phenotype (%)” value (HEK-293T; [3]) was 10%. The “Population Mitochondria Different-Phenotype (%)” value (HEK-293T; [3]) was 92%, the “Population Mitotic Cells (%)” value (HEK-293T; [3]) was 46% and the “Population Normal (%)” value (HEK-293T; [3]) was 90%. The “Population Pyknosed Nuclei (%)” value (HEK-293T; [3]) was 48%, the “Population Tubulin-Different-Phenotype (%)” value (HEK-293T; [3]) was 94% and the “Total Cell Count” value (HEK-293T; [3]) was 302. The “Population Apoptotic (%)” value (HEK-293T; [4]) was 38%, the “Population Fragmented Nuclei (%)” value (HEK-293T; [4]) was 2% and the “Population Healthy Nuclei (%)” value (HEK-293T; [4]) was 45%. For the same molecule, the “Population Hoechst High Intensity Objects (%)” value (HEK-293T; [4]) was 4%, the “Population Membrane Permeable-Phenotype (%)” value (HEK-293T; [4]) was 11% and the “Population Mitochondria Different-Phenotype (%)” value (HEK-293T; [4]) was 82%. For the same molecule, the “Population Mitotic Cells (%)” value (HEK-293T; [4]) was 61%, the “Population Normal (%)” value (HEK-293T; [4]) was 95% and the “Population Pyknosed Nuclei (%)” value (HEK-293T; [4]) was 51%. The “Population Tubulin-Different-Phenotype (%)” value (HEK-293T; [4]) was 96%, the “Total Cell Count” value (HEK-293T; [4]) was 359 and the “Population Apoptotic (%)” value (HEK-293T; [5]) was 50%. The “Population Fragmented Nuclei (%)” value (HEK-293T; [5]) was 13%, the “Population Healthy Nuclei (%)” value (HEK-293T; [5]) was 44% and the “Population Hoechst High Intensity Objects (%)” value (HEK-293T; [5]) was 12%. The “Population Membrane Permeable-Phenotype (%)” value (HEK-293T; [5]) was 4%, the “Population Mitochondria Different-Phenotype (%)” value (HEK-293T; [5]) was 61% and the “Population Mitotic Cells (%)” value (HEK-293T; [5]) was 49%. The “Population Normal (%)” value (HEK-293T; [5]) was 87%, the “Population Pyknosed Nuclei (%)” value (HEK-293T; [5]) was 41% and the “Population Tubulin-Different-Phenotype (%)” value (HEK-293T; [5]) was 44%. The “Total Cell Count” value (HEK-293T; [5]) was 295, the “Population Apoptotic (%)” value (HEK-293T; [6]) was 13% and the “Population Fragmented Nuclei (%)” value (HEK-293T; [6]) was 5%. The “Population Healthy Nuclei (%)” value (HEK-293T; [6]) was 75%, the “Population Hoechst High Intensity Objects (%)” value (HEK-293T; [6]) was 2% and the “Population Membrane Permeable-Phenotype (%)” value (HEK-293T; [6]) was 9%. The “Population Mitochondria Different-Phenotype (%)” value (HEK-293T; [6]) was 11%, the “Population Mitotic Cells (%)” value (HEK-293T; [6]) was 86% and the “Population Normal (%)” value (HEK-293T; [6]) was 97%. The “Population Pyknosed Nuclei (%)” value (HEK-293T; [6]) was 18%, the “Population Tubulin-Different-Phenotype (%)” value (HEK-293T; [6]) was 22% and the “Total Cell Count” value (HEK-293T; [6]) was 194. For the same molecule, the “Population Apoptotic (%)” value (HEK-293T; [7]) was 63%, the “Population Fragmented Nuclei (%)” value (HEK-293T; [7]) was 12% and the “Population Healthy Nuclei (%)” value (HEK-293T; [7]) was 54%. The “Population Hoechst High Intensity Objects (%)” value (HEK-293T; [7]) was 11%, the “Population Membrane Permeable-Phenotype (%)” value (HEK-293T; [7]) was 6% and the “Population Mitochondria Different-Phenotype (%)” value (HEK-293T; [7]) was 87%. For the same molecule, the “Population Mitotic Cells (%)” value (HEK-293T; [7]) was 36%, the “Population Normal (%)” value (HEK-293T; [7]) was 88% and the “Population Pyknosed Nuclei (%)” value (HEK-293T; [7]) was 32%. The “Population Tubulin-Different-Phenotype (%)” value (HEK-293T; [7]) was 91%, the “Total Cell Count” value (HEK-293T; [7]) was 306 and the “Population Apoptotic (%)” value (HEK-293T; [8]) was 47%. For the same molecule, the “Population Fragmented Nuclei (%)” value (HEK-293T; [8]) was 5%, the “Population Healthy Nuclei (%)” value (HEK-293T; [8]) was 63% and the “Population Hoechst High Intensity Objects (%)” value (HEK-293T; [8]) was 3%. For the same molecule, the “Population Membrane Permeable-Phenotype (%)” value (HEK-293T; [8]) was 3%, the “Population Mitochondria Different-Phenotype (%)” value (HEK-293T; [8]) was 71% and the “Population Mitotic Cells (%)” value (HEK-293T; [8]) was 52%. For the same molecule, the “Population Normal (%)” value (HEK-293T; [8]) was 96%, the “Population Pyknosed Nuclei (%)” value (HEK-293T; [8]) was 30% and the “Population Tubulin-Different-Phenotype (%)” value (HEK-293T; [8]) was 90%. The “Total Cell Count” value (HEK-293T; [8]) was 377, the “Population Apoptotic (%)” value (HEK-293T; [9]) was 47% and the “Population Fragmented Nuclei (%)” value (HEK-293T; [9]) was 22%. The “Population Healthy Nuclei (%)” value (HEK-293T; [9]) was 28%, the “Population Hoechst High Intensity Objects (%)” value (HEK-293T; [9]) was 14% and the “Population Membrane Permeable-Phenotype (%)” value (HEK-293T; [9]) was 2%. The “Population Mitochondria Different-Phenotype (%)” value (HEK-293T; [9]) was 33%, the “Population Mitotic Cells (%)” value (HEK-293T; [9]) was 52% and the “Population Normal (%)” value (HEK-293T; [9]) was 85%. The “Population Pyknosed Nuclei (%)” value (HEK-293T; [9]) was 49%, the “Population Tubulin-Different-Phenotype (%)” value (HEK-293T; [9]) was 29% and the “Total Cell Count” value (HEK-293T; [9]) was 321. The “Population Apoptotic (%)” value (HEK-293T; [10]) was 33%, the “Population Fragmented Nuclei (%)” value (HEK-293T; [10]) was 14% and the “Population Healthy Nuclei (%)” value (HEK-293T; [10]) was 79%. The “Population Hoechst High Intensity Objects (%)” value (HEK-293T; [10]) was 2%, the “Population Membrane Permeable-Phenotype (%)” value (HEK-293T; [10]) was 10% and the “Population Mitochondria Different-Phenotype (%)” value (HEK-293T; [10]) was 7%. The “Population Mitotic Cells (%)” value (HEK-293T; [10]) was 66%, the “Population Normal (%)” value (HEK-293T; [10]) was 97% and the “Population Pyknosed Nuclei (%)” value (HEK-293T; [10]) was 5%. The “Population Tubulin-Different-Phenotype (%)” value (HEK-293T; [10]) was 22%, the “Total Cell Count” value (HEK-293T; [10]) was 270 and the “Population Apoptotic (%)” value (HEK-293T; [11]) was 75%. The “Population Fragmented Nuclei (%)” value (HEK-293T; [11]) was 19%, the “Population Healthy Nuclei (%)” value (HEK-293T; [11]) was 64% and the “Population Hoechst High Intensity Objects (%)” value (HEK-293T; [11]) was 8%. For the same molecule, the “Population Membrane Permeable-Phenotype (%)” value (HEK-293T; [11]) was 5%, the “Population Mitochondria Different-Phenotype (%)” value (HEK-293T; [11]) was 59% and the “Population Mitotic Cells (%)” value (HEK-293T; [11]) was 25%. The “Population Normal (%)” value (HEK-293T; [11]) was 91%, the “Population Pyknosed Nuclei (%)” value (HEK-293T; [11]) was 16% and the “Population Tubulin-Different-Phenotype (%)” value (HEK-293T; [11]) was 71%. The “Total Cell Count” value (HEK-293T; [11]) was 323, the “Population Apoptotic (%)” value (HEK-293T; [12]) was 57% and the “Population Fragmented Nuclei (%)” value (HEK-293T; [12]) was 15%. The “Population Healthy Nuclei (%)” value (HEK-293T; [12]) was 75%, the “Population Hoechst High Intensity Objects (%)” value (HEK-293T; [12]) was 3% and the “Population Membrane Permeable-Phenotype (%)” value (HEK-293T; [12]) was 3%. The “Population Mitochondria Different-Phenotype (%)” value (HEK-293T; [12]) was 41%, the “Population Mitotic Cells (%)” value (HEK-293T; [12]) was 42% and the “Population Normal (%)” value (HEK-293T; [12]) was 96%. The “Population Pyknosed Nuclei (%)” value (HEK-293T; [12]) was 9%, the “Population Tubulin-Different-Phenotype (%)” value (HEK-293T; [12]) was 79% and the “Total Cell Count” value (HEK-293T; [12]) was 482.
